Reference: ChEMBL document CHEMBL1132260, “Antitumor agents. 194. Synthesis and biological evaluations of 4-beta-mono-, -di-, and -trisubstituted aniline-4'-O-demethyl-podophyllotoxin and related compounds with improved pharmacological profiles” (J Med Chem, 1999)

Columns and labels:
CAKI-1 = assay: The compound was tested for tumor cell growth inhibitory activity against human renal cancer(CAKI-1) cell line; type: functional; conditions: CAKI-1, read-out: ED50
Summary of the method: (§1)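 For the SRB growth assay, cells were grown in RPMI-1640 with 10% FBS and kanamycin at 37 °C under 5% CO2. Drug exposure was 3 days, with DMSO ≤2% final. Absorbance was read at 562 nm. ED50 (50% absorbance reduction vs untreated) was interpolated from dose–response data. Tests were run in triplicate.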

MCF7 = assay: The compound was tested for tumor cell growth inhibitory activity against human breast cancer (MCF-7) cell line.; type: functional; conditions: MCF7, read-out: ED50; summary of the method: as §1
KB [1] = assay: Cellular protein-DNA complex breaking activity against KB cells labeled with tritiated thymidine.; type: functional, Homo sapiens
Summary of the method: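 KB cells were labelled overnight with tritiated thymidine, chased 2 h, then exposed in triplicate to test agent for 1 h. Protein–DNA complexes were read as potassium-SDS precipitable radioactivity and expressed as fold over untreated control.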

HCT-8 = assay: The compound was tested for tumor cell growth inhibitory activity against human ileocecal carcinoma (HCT-8) cell line; type: functional; conditions: HCT-8, read-out: ED50; summary of the method: as §1
KB [2] = assay: The compound was tested for tumor cell growth inhibitory activity against human etoposide (KB-7d) cell line.; type: functional; conditions: read-out: ED50 (the source's name); summary of the method: as §1
A549 = assay: The compound was tested for tumor cell growth inhibitory activity against human lung carcinoma (A549) cell line.; type: functional; conditions: A549, read-out: ED50; summary of the method: as §1
[3] = molecular target: T1, DNA topoisomerase II (Homo sapiens) (UniProt P11388+Q02880); assay: The compound was tested for inhibitory activity against human DNA topoisomerase-2.; type: protein assay
Summary of the method: (§2)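 Human topoisomerase II (p170 isoform, 0.25 U) was assayed by P4 DNA unknotting. The buffer was 50 mM Tris-HCl pH 7.5, 100 mM KCl, 10 mM MgCl2, 0.5 mM DTT, 0.5 mM EDTA and 1 mM ATP, with BSA. Reactions ran 1 h at 37 °C, were stopped with SDS-sucrose, then run on 0.7% agarose and stained with ethidium bromide. Inhibition was scored by eye. IC100 is the concentration giving complete inhibition.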

[4] = The compound was tested for cytotoxic activity against KB cell line by clonogenic cell survival assay.; type: cell-based; conditions: human, KB cells; read-out: LD50 (the source's name)
Summary of the method: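 KB cells were exposed to a range of concentrations for 3 h, then replated. Colony formation and plating efficiency were counted. LD50 (50% fall in plating efficiency vs untreated control) was read graphically. There were three independent experiments.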

Mus musculus [5] = assay: The compound was tested for antitumor activity against (P388/0) Leukemia cells in mice. with a dosage of 40.0 mg/Kg/dose. activity is expressed as net log change in tumor burden.; type: functional, Leukemia cell
Summary of the method: (§3)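 The P388/0 leukaemia was implanted ip in female CD2F1 mice. Treatment was iv on a Q4D×3 schedule, injected at 0.1 cm³/10 g body weight. Agents were given in saline or in 10% DMSO/35% PEG 300/5% Tween 80/50% D5W, against a saline control. Median day of death, %ILS and net log change in tumour burden (at end of treatment) were recorded. The work was done at a contract lab.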

Mus musculus [6] = assay: The compound was tested for antitumor activity against (P388/0) Leukemia cells in mice. with a dosage of 10.0 mg/Kg/dose. activity is expressed as %ILS.; type: functional; conditions: Leukemia cell; summary of the method: as §3
Mus musculus [7] = assay: The compound was tested for antitumor activity against (P388/0) Leukemia cells in mice. with a dosage of 40.0 mg/Kg/dose; type: functional, Leukemia cell; summary of the method: as §3
Mus musculus [8] = assay: The compound was tested for antitumor activity against (P388/0) Leukemia cells in mice. with a dosage of 27.0 mg/kg/dose. activity is expressed as %ILS.; type: functional; conditions: Leukemia cell; summary of the method: as §3
KB [9] = assay: The compound was tested for tumor cell growth inhibitory activity against human KB-7d cell line resistant to etoposide; type: functional; conditions: read-out: ED50 (the source's name); summary of the method: as §1
Mus musculus [10] = assay: The compound was tested for antitumor activity against (P388/0) Leukemia cells in mice. with a dosage of 27.0 mg/Kg/dose. activity is expressed as median day of death.; type: functional, Leukemia cell; summary of the method: as §3
Mus musculus [11] = assay: The compound was tested for antitumor activity against (P388/0) Leukemia cells in mice. with a dosage of 27.0 mg/Kg/dose. activity is expressed as net log change in tumor burden.; type: functional, Leukemia cell; summary of the method: as §3
KB [12] = assay: The compound was tested for tumor cell growth inhibitory activity against human KB-vin20c cell line resistant to vincristine; type: functional; conditions: read-out: ED50 (the source's name); summary of the method: as §1
Mus musculus [13] = assay: The compound was tested for antitumor activity against Subcutaneous Mammary Tumor MCF-7 cells. with a dosage of 40.0 mg/Kg/dose. activity is expressed as days to tumor doubling.; type: functional, MCF7
Summary of the method: (§4)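 MCF-7 human mammary tumour cells were implanted sc in female athymic nude mice. Dosing was iv on a Q4D×3 schedule at 0.1 cm³/10 g body weight, using saline or a DMSO/PEG 300/Tween 80/D5W vehicle, with a saline control. The endpoint was days to tumour doubling.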

Mus musculus [14] = assay: The compound was tested for antitumor activity against (P388/0) Leukemia cells in mice. with a dosage of 40.0 mg/Kg/dose. activity is expressed as %ILS.; type: functional; conditions: Leukemia cell; summary of the method: as §3
Mus musculus [15] = assay: The compound was tested for antitumor activity against (P388/0) Leukemia cells in mice. with a dosage of 10.0 mg/Kg/dose. activity is expressed as net log change in tumor burden.; type: functional, Leukemia cell; summary of the method: as §3
Mus musculus [16] = assay: The compound was tested for antitumor activity against Subcutaneous Mammary Tumor MCF-7 cells. with a dosage of 27.0 mg/Kg/dose. activity is expressed as days to tumor doubling.; type: functional, MCF7; summary of the method: as §4
Mus musculus [17] = assay: The compound was tested for antitumor activity against (P388/0) Leukemia cells in mice. with a dosage of 10.0 mg/Kg/dose. activity is expressed as median day of death.; type: functional, Leukemia cell; summary of the method: as §3
[18] = molecular target: T1, DNA topoisomerase II (Homo sapiens); assay: The compound was tested for inhibitory activity against human DNA topoisomerase II; type: protein assay; summary of the method: as §2

For `COc1cc([C@@H]2c3cc4c(cc3[C@@H](Nc3cc([N+](=O)[O-])cc([N+](=O)[O-])c3)[C@H]3COC(=O)[C@H]23)OCO4)cc(OC)c1O`, the EC50 (CAKI-1) was 10 µM, the EC50 (MCF7) was over 5 µM and the Complex formation (KB [1]) was 20%. The EC50 (HCT-8) was 26 µM, the EC50 (KB [2]) was 17500 µM and the EC50 (A549) was over 40 µM. The IC100 [3] was over 100 µM.
For `COc1cc([C@@H]2c3cc4c(cc3[C@@H](O[C@@H]3O[C@@H]5CO[C@@H](C)O[C@H]5[C@H](O)[C@H]3O)[C@H]3COC(=O)[C@H]23)OCO4)cc(OC)c1O` [ETOPOSIDE], the CC50 [4] was 20 µM, the “Net log change in tumor burden” value (Mus musculus [5]) was -5.5 and the ILS at 10 mg/kg/day (Mus musculus [6]) was 90%. The EC50 (CAKI-1) was 2.2 µM, the Day of death (Mus musculus [7]) was 26 and the ILS at 27 mg/kg/day (Mus musculus [8]) was 130%. The EC50 (KB [9]) was 23.8 µM, the Day of death (Mus musculus [10]) was 23 and the “Net log change in tumor burden” value (Mus musculus [11]) was -3.4. For the same compound, the EC50 (KB [12]) was 30.6 µM, the EC50 (MCF7) was over 5 µM and the “Days to tumor doubling” value (Mus musculus [13]) was over 24.1. The Complex formation (KB [1]) was 100%, the ILS at 40 mg/kg/day (Mus musculus [14]) was 160% and the “Net log change in tumor burden” value (Mus musculus [15]) was -0.7. For the same compound, the “Days to tumor doubling” value (Mus musculus [16]) was 18.5, the Day of death (Mus musculus [17]) was 19 and the EC50 (HCT-8) was over 5 µM. It also gave an EC50 (A549) of 1.95 µM.
`COc1cc([C@@H]2c3cc4c(cc3[C@H](Nc3cc([N+](=O)[O-])cc([N+](=O)[O-])c3)[C@H]3COC(=O)[C@H]23)OCO4)cc(OC)c1O` showed an EC50 (CAKI-1) of over 10 µM, an EC50 (MCF7) of 2.5 µM and a Complex formation (KB [1]) of 8%. The EC50 (HCT-8) was over 5 µM, the EC50 (KB [2]) was 7600 µM and the EC50 (A549) was over 5 µM. The IC100 [3] was over 100 µM.
In the case of `COc1cc([N+](=O)[O-])ccc1N[C@@H]1c2cc3c(cc2[C@@H](c2cc(OC)c(O)c(OC)c2)[C@H]2C(=O)OC[C@@H]21)OCO3`, the CC50 [4] is reported as over 20 µM, the EC50 (CAKI-1) is reported as 1.1 µM and the EC50 (MCF7) is reported as 5 µM. The Complex formation (KB [1]) was 83%, the EC50 (HCT-8) was over 10 µM and the EC50 (KB [2]) was 4000 µM. The EC50 (A549) was 0.63 µM and the IC100 [3] was over 100 µM.
`COc1cc([C@@H]2c3cc4c(cc3[C@@H](Nc3ccc([N+](=O)[O-])cc3)[C@H]3COC(=O)[C@H]23)OCO4)cc(OC)c1O` showed a CC50 [4] of 1 µM, an EC50 (CAKI-1) of 1.5 µM and an EC50 (MCF7) of 28.5 µM. For the same compound, the Complex formation (KB [1]) was 122%, the EC50 (HCT-8) was 8.5 µM and the IC100 [3] was 10 µM.
Work on `COc1ccc([N+](=O)[O-])cc1N[C@@H]1c2cc3c(cc2[C@@H](c2cc(OC)c(O)c(OC)c2)[C@H]2C(=O)OC[C@@H]21)OCO3` yielded a CC50 [4] of over 20 µM, an EC50 (CAKI-1) of 2.5 µM and an EC50 (MCF7) of 2.4 µM. For the same compound, the Complex formation (KB [1]) was 12%, the EC50 (HCT-8) was 4.8 µM and the EC50 (KB [2]) was 1800 µM. For the same compound, the EC50 (A549) was 2.25 µM and the IC100 [3] was over 100 µM.
For `COc1cc([C@@H]2c3cc4c(cc3[C@@H](Nc3ccc(NC(=O)C56CCC(C)(C(=O)O5)C6(C)C)cc3)[C@H]3COC(=O)[C@H]23)OCO4)cc(OC)c1O` (stereo partly drawn), the EC50 (CAKI-1) was over 1.25 µM, the EC50 (MCF7) was over 5 µM and the Complex formation (KB [1]) was 88%. It also gave an EC50 (HCT-8) of 20 µM, an EC50 (KB [2]) of 5600 µM and an EC50 (A549) of 2.2 µM. The IC100 [3] was 10 µM.
Compound `COc1ccc(N[C@@H]2c3cc4c(cc3[C@@H](c3cc(OC)c(O)c(OC)c3)[C@H]3C(=O)OC[C@@H]32)OCO4)c([N+](=O)[O-])c1` has a CC50 [4] of over 20 µM, an EC50 (CAKI-1) of 0.63 µM and an EC50 (MCF7) of 2.5 µM. The Complex formation (KB [1]) was 15%, the EC50 (HCT-8) was 2 µM and the EC50 (KB [2]) was 740 µM. The EC50 (A549) was 1.7 µM and the IC100 [3] was over 100 µM.
For `COc1cc([N+](=O)[O-])c(OC)cc1N[C@@H]1c2cc3c(cc2[C@@H](c2cc(OC)c(O)c(OC)c2)[C@H]2C(=O)OC[C@@H]21)OCO3`, the EC50 (CAKI-1) was 45 µM, the EC50 (KB [9]) was 37 µM and the EC50 (KB [12]) was 20 µM. It also gave an IC100 [18] of over 100 µM, a Complex formation (KB [1]) of 4.4% and an EC50 (HCT-8) of over 50 µM. For the same compound, the EC50 (A549) was 21.5 µM.
`COc1cc([C@@H]2c3cc4c(cc3[C@@H](Nc3nc5ccccc5[nH]3)[C@H]3COC(=O)[C@H]23)OCO4)cc(OC)c1O` showed an EC50 (CAKI-1) of 17.5 µM, an EC50 (KB [9]) of 0.9 µM and an EC50 (KB [12]) of 1000 µM. It also gave an IC100 [18] of 100 µM, a Complex formation (KB [1]) of 58% and an EC50 (HCT-8) of 3.3 µM. For the same compound, the EC50 (A549) was 3.5 µM.
For `COc1cc([C@@H]2c3cc4c(cc3[C@@H](Nc3ccc(-c5nc6ccccc6[nH]5)cc3)[C@H]3COC(=O)[C@H]23)OCO4)cc(OC)c1O`, the CC50 [4] was 0.2 µM, the EC50 (CAKI-1) was 0.35 µM and the EC50 (KB [9]) was 450 µM. It also gave an EC50 (KB [12]) of 1.4 µM, an IC100 [18] of 10 µM and an EC50 (MCF7) of 0.85 µM. The Complex formation (KB [1]) was 128%, the EC50 (HCT-8) was 0.63 µM and the EC50 (A549) was 0.23 µM.
`COc1cc(N[C@@H]2c3cc4c(cc3[C@@H](c3cc(OC)c(O)c(OC)c3)[C@H]3C(=O)OC[C@@H]32)OCO4)c(C)cc1[N+](=O)[O-]` showed an EC50 (CAKI-1) of over 50 µM, an IC100 [18] of over 100 µM and a Complex formation (KB [1]) of 3.5%. It also gave an EC50 (HCT-8) of over 50 µM and an EC50 (A549) of over 50 µM.
